High-throughput results: PubChem BioAssay, several laboratories
STAT1 blocker = STAT1 signaling inhibitors, primary screen, cell-based, HTS, luciferase reporter; NIH 3T3 STAT1-luciferase reporter, IFN-gamma, luminescence; AID 920, 2007; 200,000 tested, 0.35% active; inhibition, % at 5.5 µM;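 active means inhibition above a set limit, the mean inhibition across all tested compounds plus 3 SD, cut at about 34% in these data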;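 further: 0% = IFN-gamma with DMSO and 100% = IFN-gamma with 300 µM nifuroxazide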
APP 5'UTR act = activators of APP 5'UTR luciferase reporter, primary screen, SH-SY5Y cells. AID 1276, 2008. SH-SY5Y APP 5'UTR luciferase reporter, luminescence; zero percent = DMSO vehicle wells. 190,000 tested, 1% active. activation, % at 2 µM;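 active means activation above a set limit, based on mean plus 3 SD of controls, cut at about 140% in these data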
NF-kB expr up = activators of NF-kB expression in neurons, primary screen, cell-based, HTS; human neuronal cells, NF-kB reporter expression; hits give high values; fold change at 12.5 µM; 190,000 tested, 1.6% active; AID 1239, 2008; in the data active means fold change above about 3.3
STAT1 act = STAT1 signaling activators, primary screen, cell-based, HTS, luciferase reporter. NIH 3T3 STAT1-luciferase reporter, IFN-gamma, luminescence; 100% = IFN-gamma alone, no compound. activation (% of control), % at 5.5 µM. 200,000 tested, 2.6% active;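 active means activation above the screen-wide mean activation plus 3 SD, cut at about 130% in these data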;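 further: raw ratio to IFN-gamma control signal so 100% means no change and 0% no light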
STAT3 activator = IL-6 driven STAT3 reporter potentiators, primary screen, U3A cells, luciferase, luminescence, MLSCN library | 190,000 tested, 0.91% active | IL-6 STAT3-luciferase reporter; 100% = signal with IL-6 EC80 alone | activation (% of control), % at 5.6 µM;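 active means activation above the screen-wide mean of compound activation plus 3 SD, cut at about 130% in these data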;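 further: 0% = background luminescence of wells with medium and substrate only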
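Test system: Human STAT1-deficient U3A cells with stable STAT3-luciferase reporter | Also added: Interleukin-6, 33 ng/mL | Timing: Compound pre-incubation 1 h before IL-6, then 6 h stimulation at 37 °C | Technique: Luciferase reporter luminescence | Read-out: Percent of IL-6-only median luminescence | Benchmarks: IL-6-only wells as 100% reference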
STAT3 inh = IL-6 driven STAT3 reporter inhibitors, primary screen, U3A cells, luciferase, luminescence, MLSCN library; IL-6 STAT3-luciferase reporter; host cell line lacks STAT1; inhibition, % at 5.5 µM; 190,000 tested, 0.89% active;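 active means inhibition above the mean inhibition across all screened compounds plus 3 SD, cut at about 44% in these data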;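 further: 0% = DMSO only wells and 100% = 100 µM nifuroxazide control wells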
* marks the source's active call; other numbers are inactive results. An excerpt weighted towards active compounds, which were near 5.1% of everything screened.

SMILES	STAT1 blocker	APP 5'UTR act	NF-kB expr up	STAT1 act	STAT3 activator	STAT3 inh
COCCn1c(C)cc(/C=C2/NC(=O)N(c3cccc(Cl)c3)C2=O)c1C	-43	57	0.97	138*	98	10
O=C(CN1C(=O)CCC1=O)Nc1nc(-c2ccc3ccccc3c2)cs1	-43	-5	1.9	138*	91	13
CC(=O)c1cc(N2CCOCC2)ccc1[N+](=O)[O-]	-7	10	5.6*	104	101	3
O=C(CNc1ccccc1)N/N=C/c1c[nH]c2ccccc12	-8	-8	0.76	107	112	-14
COc1nc(-c2ccc(Cl)cc2)ccc1-c1noc(-c2ccco2)n1	-3	1	1.3	102	98	3
O=[N+]([O-])c1ccc(CSc2nc3ccccc3[nH]2)cc1	-45	81	2.3	141*	98	-3
Cc1cccc(/C=N\NC(=O)c2csnn2)c1	-29	-3	2	127	100	0
COc1ccc(/C=C/c2nc3ccccc3n2C)cc1	94*	-19	0.85	14	10	102*
O=C(O)Cc1sc(-c2cccnc2)nc1-c1ccc(Br)cc1	6	14	1.1	93	99	2
COc1ccc(C(=O)Nc2sc3c(c2C#N)CCN(C(C)=O)C3)cc1	19	8	1.5	82	71	37
CS(=O)(=O)N1CCC(Oc2ccccc2C(=O)N2CCN(CC3CC3)CC2)CC1	-3	-3	1.1	102	98	8
CCOC(=O)c1sc(NC(=O)c2ccc3ncsc3c2)nc1C	-50	83	2	148*	74	32
COc1ccccc1C(=O)Nc1nnc(C)s1	-28	40	2.2	126	103	3
COc1ccccc1-c1nnc(SCc2nc3ccccc3s2)n1C	-4	13	1.4	104	129	-33
O=c1ccc(Oc2nc(N3CCOCC3)nc(N3CCOCC3)n2)n[nH]1	1	-16	0.98	99	95	10
Cc1cccc(N2CCN(C(=O)CCCOc3ccccc3)CC2)c1C	-35	101	2	132*	115	-12
Cc1cccc(NC(=O)CSc2nnc(-c3ccccc3C)o2)c1	-6	151*	4.7*	105	80	27
O=C(Nc1ccc2c(c1)CCC2)c1ccc(Br)o1	-21	116	3.3	120	93	14
Cc1cc(N/N=C/c2c(O)ccc3ccccc23)nc(-c2ccccc2O)n1	2	-58	0.45	98	108	-12
Cc1ccc(CNC(=O)c2nn(C)c(C)c2[N+](=O)[O-])cc1	-1	4	1.1	100	93	10
COc1cc(NC(=O)c2cccs2)c(C(=O)OCC(=O)c2cc(C)n(-c3ccccc3)c2C)cc1OC	36*	-21	0.45	68	42	70*
Cc1cccc(-c2cc3nc4c(c(N5CCOCC5)n3n2)CCCC4)c1	-17	183*	1.4	116	85	21
CCN(CC)S(=O)(=O)c1ccc(/C=C/C(=O)OCC(=O)N(C)C)cc1	-1	4	1.2	99	97	5
COc1ccc(-n2c(C)cc(C(=O)CN3C(=O)c4ccccc4C3=O)c2C)cc1	-37	-5	1.1	134*	107	-10
NC(N)=N/N=C/c1ccccc1OC(F)F	7	14	1.1	92	107	0
O=C(Nc1ccc(SC(F)F)cc1)C1=COCCO1	-35	201*	5.2*	133*	87	18
CCOC(=O)C(C)On1c(-c2ccccc2)nc2ccc([N+](=O)[O-])cc21 (centres undefined)	-34	95	2.7	132*	97	4
Cn1c(N)c(C(=O)COC(=O)COc2ccc3ccccc3c2)c(=O)n(C)c1=O	0	-5	0.92	99	103	-1
CCCCSCCCNC(=O)Nc1ccc(C)c(C)c1	0	16	1.3	98	101	6
CCOc1ccc(/C=C/C(=O)c2cc(Br)ccc(=O)c2O)cc1	7	-8	1.3	94	112	-15
